Assay [1] concerns Streptococcus mutans. Kind of assay: Antimicrobial activity against Streptococcus mutans 240 assessed as biofilm formation at 100 uM after 48 hrs by crystal violet staining-based spectrophotometry relative to control. Format: functional. The method, boiled down: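 Single-concentration screen in a modified biofilm-formation assay. Compound at 100 µM. Biofilm formed is expressed as a percentage of the negative control. Values are the mean of three independent experiments.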

A further assay has as its system Pseudomonas aeruginosa. As to the kind of experiment: Antimicrobial activity against Pseudomonas aeruginosa 6121 assessed as inhibition of biofilm formation after 24 hrs by crystal violet staining-based spectrophotometry. Format: functional, organism-based.
The subject of assay [2] is Staphylococcus aureus. Kind of assay: Antimicrobial activity against methicillin-resistant Staphylococcus aureus 25762 assessed as biofilm formation at 100 uM after 48 hrs by crystal violet staining-based spectrophotometry relative to control. Format: functional.
In assay [3] the test system is Staphylococcus aureus. As to the kind of experiment: Antimicrobial activity against methicillin-resistant Staphylococcus aureus 25762 assessed as inhibition of biofilm formation after 48 hrs by crystal violet staining-based spectrophotometry. Format: functional.
For assay [4], the system named is Streptococcus mutans. As to the kind of experiment: Antimicrobial activity against Streptococcus mutans 240 assessed as inhibition of biofilm formation after 48 hrs by crystal violet staining-based spectrophotometry. Format: functional.

Activity calls are given as the source filed them. The calls are words filed in the database; no cut-off is given here.

Turning to `Nc1nc(/C=C/CNC(=O)c2cc3ccccc3[nH]2)c[nH]1`, the outcome with Streptococcus mutans [1] and in the assay on Staphylococcus aureus [2] was inactive. For the same compound, the inhibition entry with Pseudomonas aeruginosa was “inactive”.

`Cl.Nc1nc(-c2ccc(NC(=O)c3cc4cc(F)ccc4[nH]3)cc2)c[nH]1`: the Activity in the assay with Streptococcus mutans [1] was found to be 3.9%; with Staphylococcus aureus [2], 10.9%. In the assay with Pseudomonas aeruginosa, the inhibition entry is “inactive”. Also, the figures for the MBIC50 with Staphylococcus aureus [3] and with Streptococcus mutans [4] were 60 µM and 50 µM, respectively.

In the case of `Cl.Nc1nc(-c2cccc(NC(=O)c3c[nH]c4ccccc34)c2)c[nH]1`, the Activity in the assay on Streptococcus mutans [1] is 23.9%. Besides, in the assay on Pseudomonas aeruginosa, the inhibition result was “inactive”. Further, the result in the assay on Staphylococcus aureus [2] was inactive.

Take `Nc1ccc2[nH]c(C(=O)Nc3cccc(-c4c[nH]c(N)n4)c3)cc2c1`: the outcome in the assay with Streptococcus mutans [1] and in the assay on Staphylococcus aureus [2] was inactive. In addition, the inhibition entry in the assay with Pseudomonas aeruginosa was “inactive”.

Regarding `CC(C)(C)OC(=O)n1cc(-c2cccc(NC(=O)c3cc4cc(OC(F)(F)F)ccc4[nH]3)c2)nc1N`, the result in the assay on Streptococcus mutans [1] and in the assay with Staphylococcus aureus [2] was inactive. In addition, the inhibition result with Pseudomonas aeruginosa is “inactive”.

For `Nc1ncc(/C=C/CNC(=O)c2cc(Br)c(Br)[nH]2)[nH]1` [OROIDIN], the Activity in the assay on Streptococcus mutans [1] came out at 18%. Further, in the assay on Staphylococcus aureus [2], the outcome was inactive.

Turning to `Cl.Nc1nc(-c2cccc(NC(=O)c3cc4cc(F)ccc4[nH]3)c2)c[nH]1`, in the assay with Streptococcus mutans [1], the Activity is given as 8.7%. Moreover, the inhibition result in the assay on Pseudomonas aeruginosa is “inactive”. The result with Staphylococcus aureus [2] was inactive.

Turning to `CNc1nc(-c2cccc(NC(=O)c3cc4ccccc4[nH]3)c2)c[nH]1.Cl`, the results for the Activity with Streptococcus mutans [1] and with Staphylococcus aureus [2] were 8.8% and 19.1%, respectively. Also, the inhibition entry in the assay on Pseudomonas aeruginosa was “inactive”. Further, the MBIC50 in the assay on Staphylococcus aureus [3] stood at 70 µM; in the assay with Streptococcus mutans [4], 80 µM.

In the case of `CC(C)(C)OC(=O)n1cc(-c2cccc(NC(=O)c3cc4ccccc4[nH]3)c2)nc1N`, the Activity in the assay on Streptococcus mutans [1] amounted to 30.6%. The inhibition entry in the assay on Pseudomonas aeruginosa was “inactive”. Besides, in the assay on Staphylococcus aureus [2], the outcome was inactive.

On to `CC(C)(C)OC(=O)n1cc(-c2cccc(NC(=O)c3cc4cc(O)ccc4[nH]3)c2)nc1N`, for which the Activity in the assay on Streptococcus mutans [1] worked out at 57.6%. Also, in the assay on Pseudomonas aeruginosa, the inhibition entry is “inactive”. The outcome in the assay on Staphylococcus aureus [2] was inactive.

With `Nc1nc(/C=C/CNC(=O)c2cc3cc(F)ccc3[nH]2)c[nH]1`, the results for the Activity in the assay on Streptococcus mutans [1] and in the assay with Staphylococcus aureus [2] were 18.7% and 8.1%, respectively. In addition, the inhibition entry in the assay on Pseudomonas aeruginosa was “inactive”. Further, the MBIC50 in the assay on Staphylococcus aureus [3] and in the assay with Streptococcus mutans [4] was 60 µM throughout.

Turning to `Cl.Nc1nc(-c2cccc(NC(=O)c3cc4sccc4[nH]3)c2)c[nH]1`, the Activity with Streptococcus mutans [1] stood at 10.1%; in the assay on Staphylococcus aureus [2] it was 23%. The inhibition entry in the assay with Pseudomonas aeruginosa is “inactive”. The figures for the MBIC50 in the assay on Staphylococcus aureus [3] and in the assay with Streptococcus mutans [4] were 90 µM and 60 µM, respectively.

Regarding `Cl.Nc1nc(-c2cccc(NC(=O)c3cc4cc(OCc5ccccc5)ccc4[nH]3)c2)c[nH]1`, the Activity with Streptococcus mutans [1] worked out at 8.2%; in the assay on Staphylococcus aureus [2], 31.4%. In addition, the inhibition result in the assay on Pseudomonas aeruginosa is “inactive”.

As for `Cl.Nc1nc(-c2ccc(NC(=O)c3cc4cc(Cl)ccc4[nH]3)cc2)c[nH]1`, in the assay on Streptococcus mutans [1], the Activity was 38.2%. Further, in the assay with Pseudomonas aeruginosa, the inhibition entry is “inactive”. The result in the assay on Staphylococcus aureus [2] was inactive.

As to `CC(C)(C)OC(=O)n1cc(-c2cccc(NC(=O)c3cc4cc(N)ccc4[nH]3)c2)nc1N`, the result in the assay with Streptococcus mutans [1] and in the assay with Staphylococcus aureus [2] was inactive. Also, in the assay on Pseudomonas aeruginosa, the inhibition entry was “inactive”.

Turning to `Cl.Nc1nc(-c2cccc(NC(=O)c3cc4ccccc4[nH]3)c2)c[nH]1`, the Activity in the assay on Streptococcus mutans [1] was determined as 14.2%; in the assay on Staphylococcus aureus [2], 13.9%. For the same compound, the inhibition entry in the assay with Pseudomonas aeruginosa was “inactive”.

With `Cl.Nc1nc(-c2cccc(NC(=O)c3cc4cc([N+](=O)[O-])ccc4[nH]3)c2)c[nH]1`, in the assay on Streptococcus mutans [1], the Activity amounted to 33.3%. The inhibition result in the assay with Pseudomonas aeruginosa is “inactive”. For the same compound, the result in the assay with Staphylococcus aureus [2] was inactive.

Regarding `Cl.Nc1nc(-c2cccc(NC(=O)c3cc4cc(O)ccc4[nH]3)c2)c[nH]1`, the Activity in the assay on Streptococcus mutans [1] was 53.4%. Further, the inhibition result in the assay with Pseudomonas aeruginosa was “inactive”. In addition, the outcome in the assay with Staphylococcus aureus [2] was inactive.

As for `Cl.Nc1nc(-c2ccc(NC(=O)c3cc4ccccc4[nH]3)cc2)c[nH]1`, the Activity with Streptococcus mutans [1] is given as 8.1%; with Staphylococcus aureus [2] it was 11.1%. Further, the inhibition result in the assay with Pseudomonas aeruginosa was “inactive”. For the same compound, the results for the MBIC50 in the assay with Staphylococcus aureus [3] and with Streptococcus mutans [4] were 90 µM and 60 µM, respectively.

Consider `Cl.Nc1nc(-c2cccc(NC(=O)c3cc4cc(Cl)ccc4[nH]3)c2)c[nH]1`, for which the values for the Activity in the assay on Streptococcus mutans [1] and with Staphylococcus aureus [2] were 6.8% and 44%, respectively. Further, the inhibition entry in the assay on Pseudomonas aeruginosa was “inactive”.

As to `COc1ccc2[nH]c(C(=O)Nc3cccc(-c4c[nH]c(N)n4)c3)cc2c1.Cl`, in the assay with Streptococcus mutans [1], the Activity is 10.5%. For the same compound, the inhibition entry with Pseudomonas aeruginosa is “inactive”. In addition, the outcome in the assay on Staphylococcus aureus [2] was inactive.

For the origin of these results see ChEMBL document CHEMBL3259692, “Inhibition of biofilm formation by conformationally constrained indole-based analogues of the marine alkaloid oroidin” (2014).
